Laboratory results reported in ChEMBL document CHEMBL1126325, “Inhibition of pig kidney L-aromatic amino acid decarboxylase by 2,3-methano-m-tyrosines” (J Med Chem, 1992).

How the values were obtained:
[1] = target: T1, Aromatic-L-amino-acid decarboxylase (Sus scrofa, UniProt P80041); assay: Inhibitory activity against pig kidney L-aromatic amino acid decarboxylase (Dopa decarboxylase)
T1 sequence (P80041 whole entry): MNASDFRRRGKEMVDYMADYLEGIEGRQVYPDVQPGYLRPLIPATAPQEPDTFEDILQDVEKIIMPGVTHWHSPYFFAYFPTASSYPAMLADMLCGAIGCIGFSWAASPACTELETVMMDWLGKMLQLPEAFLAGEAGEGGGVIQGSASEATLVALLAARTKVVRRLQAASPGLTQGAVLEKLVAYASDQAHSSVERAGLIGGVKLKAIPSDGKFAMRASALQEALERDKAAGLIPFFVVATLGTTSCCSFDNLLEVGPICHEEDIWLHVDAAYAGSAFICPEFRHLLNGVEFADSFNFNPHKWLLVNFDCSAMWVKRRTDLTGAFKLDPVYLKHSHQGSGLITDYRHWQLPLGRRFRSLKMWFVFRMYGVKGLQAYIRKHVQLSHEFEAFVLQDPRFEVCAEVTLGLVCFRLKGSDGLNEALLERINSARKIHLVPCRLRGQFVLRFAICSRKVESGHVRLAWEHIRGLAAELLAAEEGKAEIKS
Procedure, shortened: (§1)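 The enzyme was purified from pig kidney. The crude extract was clarified with Bioacryl-BP-1000 and centrifuged, then run over DEAE-cellulose, phenyl Sepharose CL-4B and Sephacryl S-300. Decarboxylase activity was measured by a continuous spectrophotometric CO₂-detection procedure using a commercial CO₂ kit. Inhibition was expressed as Ki.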

[2] = target: T2, Aromatic-L-amino-acid decarboxylase (Sus scrofa) (UniProt P80041); assay: Relative inhibitory comparison to that of (+)D-m-Tyrosine.
T2 sequence (whole entry): T1 sequence (P80041 whole entry)

[3] = target: T1, Aromatic-L-amino-acid decarboxylase; assay: Inhibitory activity against pig kidney L-aromatic amino acid decarboxylase (Dopamine decarboxylase); procedure, shortened: as §1

| Ki [1] | Relative inhibition [2] | Ki [3] | SMILES |
| --- | --- | --- | --- |
| 630 µM |  |  | NC1(C(=O)O)CC1c1cccc(O)c1 (single isomer, unassigned; (-)) [listing 1 of 2 here] |
|  | 1.6 |  | NC1(C(=O)O)CC1c1cccc(O)c1 (single isomer, unassigned; (-)) [listing 2 of 2 here] |

Second part, the molecule before the results:

| SMILES | Ki [1] | Relative inhibition [2] | Ki [3] |
| --- | --- | --- | --- |
| N[C@]1(C(=O)O)C[C@@H]1c1cccc(O)c1 | 330 µM | 3 |  |
| N[C@@]1(C(=O)O)C[C@H]1c1cccc(O)c1 | 49 µM | 20.4 |  |
| NC1(C(=O)O)CC1c1cccc(O)c1 (single isomer, unassigned; (+)) [listing 1 of 2 here] |  |  | 22 µM |
| NC1(C(=O)O)CC1c1cccc(O)c1 (single isomer, unassigned; (+)) [listing 2 of 2 here] |  | 45.4 |  |
